For test [1], the system named is HFF. Description: Compound was tested for antiviral activity against human cytomegalovirus (HCMV) by plaque reduction assay using HFF cells. Type of test: functional, cell-based. The essentials:
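HCMV plaque reduction assay in HFF cells, run in duplicate. Value reported as IC50. Highest concentration tested 10 or 100.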
A general note: Plaques are areas of infected cells; plaque reduction assays count them against a control.

The test system of another test is Human alphaherpesvirus 1. Description: Compound was tested for antiviral activity against herpes simplex virus type 1 (HSV-1). The format is functional, organism-based. The essentials:
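HSV-1 activity read by ELISA in quadruplicate wells, with the plaque assay used for the DHPG control. Value reported as IC50. Top concentration tested 10 or 100.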

The subject of test [2] is HFF. Briefly: Compound was tested for visual cytotoxicity on human foreskin fibroblasts (HFF) cells. Type of test: functional, cell-based. The essentials:
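Cytotoxicity in HFF cells scored visually at the time HCMV plaques were counted. Results from duplicate experiments.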

Test [3] in a line: Compound was tested for inhibition activity of human oral carcinoma cell line (KB ) cells in quadruplicate assay. The format is functional, cell-based. The essentials: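 KB cell growth inhibition was run in quadruplicate wells and reported as IC50, meaning the concentration that halves growth. Values marked > indicate that 50% inhibition was not reached at the highest concentration tested.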

For test [4], the system named is HFF. Description: Compound was tested for antiviral activity against human cytomegalovirus (HCMV) by yield reduction assay using HFF cells. Type of test: functional. The essentials:
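HCMV yield reduction assay in HFF cells, run in duplicate. Value reported as IC90. Highest concentration tested 10 or 100.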

The structures appear in SMILES notation.

In the case of `OC[C@H]1O[C@@H](n2cnc3cc(Cl)c(Cl)cc32)[C@H](F)[C@@H]1O`, the IC50 (in the test on HFF [1]; in the test with Human alphaherpesvirus 1; with HFF [2]; in test [3]) was over 100 µM each time.
`O[C@H]1[C@H](OC(c2ccccc2)(c2ccccc2)c2ccccc2)[C@@H](COC(c2ccccc2)(c2ccccc2)c2ccccc2)O[C@H]1n1c(Cl)nc2cc(Cl)c(Cl)cc21`: the IC50 in the test with HFF [1] is over 10 µM; in the test on Human alphaherpesvirus 1 it was over 100 µM; in the test on HFF [2], over 100 µM; in test [3], over 100 µM.
As to `Clc1cc2nc(Cl)n([C@@H]3O[C@H](COC(c4ccccc4)(c4ccccc4)c4ccccc4)[C@@H](OC(c4ccccc4)(c4ccccc4)c4ccccc4)[C@@H]3OC(c3ccccc3)(c3ccccc3)c3ccccc3)c2cc1Cl`, the concentration for half-maximal inhibition (IC50) is over 10 µM in the test with HFF [1], over 100 µM with Human alphaherpesvirus 1, over 100 µM in the test with HFF [2] and over 100 µM in test [3].
As for `OC[C@H]1O[C@@H](n2c(Cl)nc3cc(Cl)c(Cl)cc32)[C@@H](F)[C@@H]1O`, the IC50 in the test on HFF [1] is 8 µM; in the test with Human alphaherpesvirus 1, 50 µM; with HFF [2], 32 µM; in test [3] it was 60 µM. In the test with HFF [4], this compound displayed a concentration for an effect of 90% (IC90) of 8 µM.
Consider `OC[C@H]1O[C@@H](n2c(Br)nc3cc(Cl)c(Cl)cc32)[C@H](F)[C@@H]1O`, for which the half-maximal inhibitory concentration (IC50) in the test on HFF [1] was 17 µM; in the test on Human alphaherpesvirus 1 it was over 100 µM; with HFF [2], 100 µM; in test [3], 80 µM.
For the compound `O=C(OC[C@H]1O[C@@H](n2c(Cl)nc3cc(Cl)c(Cl)cc32)[C@@H](F)[C@@H]1OC(=O)c1ccccc1)c1ccccc1`, the IC50 in test [3] came out at 100 µM.
Regarding `CC(C)Nc1nc2cc(Cl)c(Cl)cc2n1[C@@H]1O[C@H](CO)[C@@H](O)[C@H]1F`, the IC50 (with HFF [1]; with Human alphaherpesvirus 1; in the test on HFF [2]; in test [3]) was over 100 µM throughout.
Regarding `OC[C@H]1O[C@@H](n2c(Cl)nc3cc(Cl)c(Cl)cc32)C(O)[C@@H]1F` (stereo not given in full), the half-inhibitory concentration (IC50) with HFF [1] was 9.4 µM; in the test on Human alphaherpesvirus 1 it was over 100 µM; in the test with HFF [2], 40 µM; in test [3], over 100 µM. In the test on HFF [4], the IC90 was 13 µM.
`OC[C@H]1O[C@@H](n2c(Br)nc3cc(Cl)c(Cl)cc32)[C@H](O)[C@@H]1O`: the 90% effect level in the test on HFF [4] (IC90) was put at 0.2 µM. In test [3], this compound gave a 50% inhibitory concentration (IC50) of over 100 µM.
For `OC[C@H]1O[C@@H](n2c(Cl)nc3cc(Cl)c(Cl)cc32)[C@H](O)[C@@H]1O`, the concentration for an effect of 90% (IC90) with HFF [4] was found to be 1.4 µM. For the same compound, in test [3], half-maximal inhibition (IC50) was put at 210 µM.
In the same order, the values of `OC[C@H]1O[C@@H](n2cnc3cc(Cl)c(Cl)cc32)[C@H](O)[C@@H]1O` [DICHLORORIBOBENZIMIDAZOLE] are 19 µM and 36 µM.
As for `Nc1nc2c(ncn2COC(CO)CO)c(=O)[nH]1` [GANCICLOVIR], the half-inhibitory concentration (IC50) (in the test with HFF [2]; in test [3]) was over 100 µM each time. This compound registered an IC90 with HFF [4] of 1.6 µM.

One may read the IC50 as the concentration at which inhibition is half-maximal. Higher therefore signals lower potency. For orientation: IC90 means the concentration at which the effect reaches the 90% level. A lower IC90 goes with an effect from little substance.

These data come from ChEMBL document CHEMBL1133755, “Synthesis of fluorosugar analogues of 2,5,6-trichloro-1-(beta-D-ribofuranosyl)benzimidazole as antivirals with potentially increased glycosidic bond stability” (J Med Chem, 2000).
